According to ChEMBL document CHEMBL3864132, “Free fatty acid receptor 1 (GPR40) agonists containing spirocyclic periphery inspired by LY2881835” (Bioorg Med Chem, 2016):
Each block holds one compound with its values, some of them ahead of it.

Legend:
[1] = target: T1, Free fatty acid receptor 3 (Homo sapiens, UniProt O14843); assay: Agonist activity at human FFA3 receptor expressed in CHO cells assessed as induction of Ca2+ flux by fluo-8 dye based FLIPR assay; assay type: functional, cell-based
T1 sequence (O14843 whole entry): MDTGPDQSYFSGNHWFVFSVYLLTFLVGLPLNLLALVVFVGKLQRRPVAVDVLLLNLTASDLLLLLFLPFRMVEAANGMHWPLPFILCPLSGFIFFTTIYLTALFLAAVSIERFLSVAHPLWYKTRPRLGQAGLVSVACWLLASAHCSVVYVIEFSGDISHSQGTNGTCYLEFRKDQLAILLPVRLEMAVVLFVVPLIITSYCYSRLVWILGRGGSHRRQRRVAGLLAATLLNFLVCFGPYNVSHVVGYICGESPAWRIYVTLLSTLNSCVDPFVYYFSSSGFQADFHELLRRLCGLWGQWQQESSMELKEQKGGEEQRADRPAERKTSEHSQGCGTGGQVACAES
How it was run: (§1)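 CHO lines stably expressing the respective receptor (GPR43, GPR41 or GPR120) used for specificity screening. Cells loaded 1 h with Fluo-8 calcium dye and read by FLIPR; maximum fluorescence change over baseline taken as agonist response.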

[2] = target: T2, Free fatty acid receptor 4 (Homo sapiens, UniProt Q5NUL3); assay: Agonist activity at human FFA4 receptor expressed in CHO cells assessed as induction of Ca2+ flux by fluo-8 dye based FLIPR assay; assay type: functional, cell-based; how it was run: as §1
T2 sequence (Q5NUL3 whole entry): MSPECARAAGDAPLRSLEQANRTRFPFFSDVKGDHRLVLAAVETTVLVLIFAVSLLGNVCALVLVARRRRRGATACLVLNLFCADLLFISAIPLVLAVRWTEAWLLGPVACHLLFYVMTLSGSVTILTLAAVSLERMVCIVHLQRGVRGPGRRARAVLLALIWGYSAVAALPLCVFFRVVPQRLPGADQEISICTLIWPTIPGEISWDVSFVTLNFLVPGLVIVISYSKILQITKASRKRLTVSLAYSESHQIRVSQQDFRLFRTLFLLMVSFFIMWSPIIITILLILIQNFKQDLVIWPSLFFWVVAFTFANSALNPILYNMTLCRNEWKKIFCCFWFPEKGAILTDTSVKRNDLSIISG

[3] = Tmax in JAXC57BL/6J mouse at 10 mg/kg, po administered through plastic gavage as single dose by HPLC-MS analysis; assay type: ADME, organism-based; conditions: C57BL/6J, in vivo
How it was run: (§2)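 Male C57BL/6J mice dosed orally by gavage, 10 mg/kg single dose in 10% β-cyclodextrin (5 ml/kg). Plasma sampled at 30, 60, 120, 240 and 360 min (n=5 per time point), with 360 min excluded from calculations. HPLC-MS/MS quantitation; Cmax, Tmax and AUC from group data by linear trapezoidal rule.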

[4] = Cmax in JAXC57BL/6J mouse at 10 mg/kg, po administered through plastic gavage as single dose measured up to 240 mins by HPLC-MS analysis; assay type: ADME, organism-based; design: dose 10 mg/kg, route oral; conditions: C57BL/6J, in vivo; how it was run: as §2
[5] = Observed AUC infinity in JAXC57BL/6J mouse at 10 mg/kg, iv through bolus administration measured after 10 to 240 mins by HPLC-MS analysis; assay type: ADME, organism-based; design: dose 10 mg/kg, route intravenous, time infinity; conditions: C57BL/6J, in vivo
How it was run: (§3)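 Male C57BL/6J mice given 10 mg/kg as tail-vein bolus in 10% β-cyclodextrin (5 ml/kg). Plasma by cardiac puncture at 10, 30, 60, 120 and 240 min (n=5 per time point), stored at -70°C. Levels by HPLC-MS/MS; parameters from group data by linear trapezoidal rule.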

[6] = Cmax in JAXC57BL/6J mouse at 10 mg/kg, iv through bolus administration measured after 10 to 240 mins by HPLC-MS analysis; assay type: ADME, organism-based; design: dose 10 mg/kg, route intravenous; conditions: C57BL/6J, in vivo; how it was run: as §3
[7] = Oral bioavailability in JAXC57BL/6J mouse at 10 mg/kg administered through plastic gavage as single dose measured up to 240 mins by HPLC-MS analysis; assay type: ADME, organism-based; conditions: C57BL/6J, in vivo
How it was run: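 F = AUC0-∞ oral / AUC0-∞ i.v. × 100%, from male C57BL/6J mice given 10 mg/kg in 10% β-cyclodextrin by gavage or tail-vein bolus. n=5 per time point; plasma drug by HPLC-MS/MS.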

[8] = Tmax in JAXC57BL/6J mouse at 10 mg/kg, iv through bolus administration measured after 10 to 240 mins by HPLC-MS analysis; assay type: ADME, organism-based; conditions: C57BL/6J, in vivo; how it was run: as §3
[9] = Apparent permeability from apical to basolateral side in human Caco2 cells at 10 uM by HPLC-MS analysis; assay type: ADME, cell-based; conditions: Caco-2
How it was run: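 Apical-to-basolateral transport across Caco-2 monolayers, integrity checked by TEER in every well. Compound at 10 μM, acceptor concentrations by HPLC-MS. Papp = (VA/(area × time)) × ([drug]acc/[drug]initial,donor), insert area 0.31 cm², in 10^-6 cm/s. Mean of n = 2.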

[10] = target: T3, Free fatty acid receptor 1 (Homo sapiens, UniProt O14842); assay: Agonist activity at human FFA1 receptor expressed in CHO cells assessed as induction of Ca2+ flux by fluo-8 dye based FLIPR assay; assay type: functional, cell-based
How it was run: (§4)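 CHO cells stably expressing human GPR40 seeded 24 h before assay, loaded 1 h with Fluo-8 calcium dye, read on FLIPR. Agonist response taken as maximum fluorescence change over baseline; concentration-response curves fitted for EC50. Efficacy expressed relative to GW9508 at 5 μM.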

[11] = Half life in BALB/c mouse liver microsomes at 2 uM by HPLC-MS analysis; assay type: ADME
How it was run: (§5)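 Pooled liver microsomes from male BALB/c mice at 0.42 mg protein/ml in 100 mM potassium phosphate pH 7.4 with MgCl2, NADPH and a G6P/G6PDH regenerating system. Compound 2 μM (1.6% solvent), 37°C, five time points over 40 min, duplicates. Quenched in acetonitrile, analysed by HPLC-MS/MS. kel from ln(AUC) versus time; T1/2 = 0.693/kel; CLint scaled to incubation volume per mg microsomes.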

[12] = target: T4, Free fatty acid receptor 2 (Homo sapiens, UniProt O15552); assay: Agonist activity at human FFA2 receptor expressed in CHO cells assessed as induction of Ca2+ flux by fluo-8 dye based FLIPR assay; assay type: functional, cell-based; how it was run: as §1
T4 sequence (O15552 whole entry): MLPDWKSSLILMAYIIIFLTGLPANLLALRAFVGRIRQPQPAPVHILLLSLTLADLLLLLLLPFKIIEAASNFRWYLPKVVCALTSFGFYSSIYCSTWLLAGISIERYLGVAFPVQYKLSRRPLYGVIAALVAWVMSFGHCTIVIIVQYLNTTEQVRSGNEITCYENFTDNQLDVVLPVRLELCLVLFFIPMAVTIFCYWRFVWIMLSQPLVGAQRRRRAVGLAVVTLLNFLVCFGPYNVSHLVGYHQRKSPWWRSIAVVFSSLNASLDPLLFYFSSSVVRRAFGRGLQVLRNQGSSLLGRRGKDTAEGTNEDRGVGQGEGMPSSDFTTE

[13] = Kinetic aqueous solubility of the compound in PBS buffer […] at pH 7.4 after 2 hrs by UV-Visible spectrophotometric analysis; assay type: physicochemical; conditions: read-out: Kinetic_solubility
How it was run: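 Equilibrated 2 h at 25°C with shaking, then filtered. Filtrates read by UV-Vis scan against 0–400 μM calibration curves in methanol/PBS.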

[14] = Protein binding in human plasma at 1 uM after 5 hrs by HPLC-MS/MS analysis; assay type: ADME, cell-free; conditions: read-out: PPB (converted)
How it was run: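 Equilibrium dialysis (12–14 kDa MWCO) of plasma spiked at 1 μM (1% solvent) against PBS pH 7.4, 5 h at 37°C with shaking, quadruplicates. Chambers matrix-matched, precipitated with acetonitrile and analysed by HPLC-MS/MS. Bound % = (1 − buffer/plasma peak area) × 100; recovery checked against undialyzed spiked plasma.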

[15] = Observed AUC infinity in JAXC57BL/6J mouse at 10 mg/kg, po administered through plastic gavage as single dose measured up to 240 mins by HPLC-MS analysis; assay type: ADME, organism-based; design: dose 10 mg/kg, time infinity, route oral; conditions: C57BL/6J, in vivo; how it was run: as §2
[16] = Intrinsic clearance in BALB/c mouse liver microsomes at 2 uM up to 40 mins by HPLC-MS analysis; assay type: ADME; how it was run: as §5
[17] = target: T3, Free fatty acid receptor 1; assay: Agonist activity at human FFA1 receptor expressed in CHO cells assessed as induction of Ca2+ flux by fluo-8 dye based FLIPR assay relative to GW9508; assay type: functional, cell-based; how it was run: as §4
[18] = target: T3, Free fatty acid receptor 1; assay: Agonist activity at FFA1 receptor (unknown origin)
How it was run: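 Read-out on FLIPR as maximum fluorescence change over baseline. Dose-response testing gave EC50 from curve fitting. Efficacy is expressed as % of GW9508 reference agonist used at 5 μM.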

T3 sequence (O14842 whole entry): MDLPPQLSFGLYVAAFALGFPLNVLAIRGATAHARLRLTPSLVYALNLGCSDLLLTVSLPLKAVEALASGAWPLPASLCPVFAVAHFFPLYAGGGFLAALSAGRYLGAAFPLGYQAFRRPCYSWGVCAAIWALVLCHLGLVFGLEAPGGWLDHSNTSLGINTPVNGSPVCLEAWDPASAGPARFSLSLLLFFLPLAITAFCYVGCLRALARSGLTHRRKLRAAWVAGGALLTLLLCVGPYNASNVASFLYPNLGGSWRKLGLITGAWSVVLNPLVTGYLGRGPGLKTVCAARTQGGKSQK

EC50 [1]: > 10000 nM
EC50 [2]: > 10000 nM
Papp A→B at 10 µM [9]: 10.4 ×10⁻⁶ cm/s
EC50 [10]: 77 nM
half-life at 2 µM [11]: 9.6 min
EC50 [12]: > 10000 nM
solubility kinetic at 2 h [13]: 69 µM
fraction unbound at 5 h, 1 µM [14]: 0.002
CLint at 40 min, 2 µM [16]: 173 µL/min/mg
Emax [17]: 74%
SMILES: Cc1ccc(CC2CCOC3(CCN(Cc4ccc(COc5ccc(CCC(=O)O)cc5)cc4)CC3)C2)cc1.Cl (stereo not given)

EC50 [10]: 4540 nM
Emax [17]: 53%
SMILES: O=C(O)CCc1ccc(OCc2ccc(CN3CCC4(CC3)CC(Cc3nc(C5CC5)no3)CCO4)cc2)cc1 (stereo not given)

EC50 [10]: > 20000 nM
SMILES: O=C(O)CCc1ccc(OCc2ccc(CN3CCC4(CC3)CC(Cc3nc(-c5cccnc5)no3)CCO4)cc2)cc1 (stereo not given)

EC50 [18]: 233 nM
SMILES: CC#C[C@@H](CC(=O)O)c1ccc(OCc2ccc(CN3CCC4(C=Cc5ccccc54)CC3)cc2)cc1 [LY2881835]

EC50 [10]: 1300 nM
Emax [17]: 98%
SMILES: O=C(O)CCc1ccc(OCc2ccc(CN3CCC4(CC3)CC(OCc3cccc(F)c3)CCO4)cc2)cc1 (stereo not given)

Further lines, the compound ahead of its results:

SMILES: Cl.O=C(O)CCc1ccc(OCc2ccc(CN3CCC4(CC3)CC(Cc3ccc(F)cc3)CCO4)cc2)cc1 (stereo not given)
EC50 [1]: > 10000 nM
EC50 [2]: > 10000 nM
Tmax [3]: 30 min
Cmax [4]: 226 ng/mL
AUC(0-inf) [5]: 1790 ng·h/mL
Cmax [6]: 2770 ng/mL
bioavailability [7]: 10.3%
Tmax [8]: 10 min
Papp A→B at 10 µM [9]: 8.7 ×10⁻⁶ cm/s
EC50 [10]: 410 nM
half-life at 2 µM [11]: 23.4 min
EC50 [12]: > 10000 nM
solubility kinetic at 2 h [13]: 143 µM
fraction unbound at 5 h, 1 µM [14]: 0.017
AUC(0-inf) [15]: 184 ng·h/mL
CLint at 40 min, 2 µM [16]: 71.3 µL/min/mg
Emax [17]: 88%

SMILES: CC(C)NCC(O)COc1cccc2ccccc12 (stereo not given) [PROPRANOLOL]
Papp A→B at 10 µM [9]: 28 ×10⁻⁶ cm/s

SMILES: O=C(O)CCc1ccc(OCc2ccc(CN3CCC4(CC3)CC(OCc3ccccc3)CCO4)cc2)cc1 (stereo not given)
EC50 [10]: 1160 nM
Emax [17]: 100%

SMILES: O=C(O)CCc1ccc(OCc2ccc(CN3CCC4(CC3)CC(OCc3ccc(C(F)(F)F)cc3)CCO4)cc2)cc1 (stereo not given)
EC50 [10]: > 20000 nM

SMILES: COCCc1noc(CC2CCOC3(CCN(Cc4ccc(COc5ccc(CCC(=O)O)cc5)cc4)CC3)C2)n1 (stereo not given)
EC50 [10]: > 20000 nM

SMILES: O=C(O)CCc1ccc(OCc2ccc(CN3CCC4(CC3)CC(OCc3ccc(F)cc3)CCO4)cc2)cc1 (stereo not given)
EC50 [10]: 2010 nM
Emax [17]: 75%
